Data published in ChEMBL document CHEMBL1221219, “Selective blockade of 2-arachidonoylglycerol hydrolysis produces cannabinoid behavioral effects” (Nat Chem Biol, 2009).
Calls of active or inactive are those of the source. The calls are words filed in the database; no cut-off is given here.

What was measured:
Mus musculus [1] = assay: Inhibition of PNPLA8 in C57B1/6J mouse brain membrane at 16 mg/kg, ip after 4 hrs by competitive activity-based protein profiling-MudPIT method; format: functional, organism-based; parameters: dose 16 mg/kg
Procedure, shortened: (§1)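 After i.p. dosing in 4:1 PEG300:Tween80, male C57Bl/6J mice were killed at 4 h. Brain membrane proteomes from treated and vehicle mice were labelled with FP-biotin. Labelled proteins were enriched on avidin, digested on-bead with trypsin and analysed by multidimensional LC-MS. Proteins were identified by SEQUEST, and dosed samples were compared with vehicle.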

Mus musculus [2] = assay: Visceral analgesic activity against C57B1/6J mouse assessed as inhibition of acetic acid-induced writhing response for 20 mins at 16 mg/kg, ip pretreated 2 hr before acetic acid challenge; format: functional, organism-based; parameters: dose 16 mg/kg
Procedure, shortened: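 Male C57Bl/6J mice (6-8 weeks) dosed 16 mg kg^-1 i.p. in 4:1 v/v PEG300:Tween80, with vehicle controls. Assessed in the tetrad test for cannabinoid effects or in the acetic acid-induced abdominal stretching assay.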

Mus musculus [3] = assay: Antinociceptive activity against C57B1/6J mouse at assessed as latency in reaction time required for thermal stimulus-induced tail flicking at 16 mg/kg, ip after 2 hrs; format: functional, organism-based; parameters: dose 16 mg/kg
Procedure, shortened: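 Tail immersion assay of thermal pain in male C57Bl/6J mice, 6-8 weeks. Dose 16 mg kg^-1 i.p. in 4:1 v/v PEG300:Tween80 at 4 μl g^-1, with vehicle controls.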

[4] = target: T1, Diacylglycerol lipase-beta (Homo sapiens) (UniProt Q8NCG7); assay: Inhibition of recombinant DAGLbeta expressed in HEK293 cells assessed as hydrolysis of 1-stearoyl-2-arachidonoyl-glycerol to 2-AG at 25 uM after 30 mins by LC-MS method; format: cell-based
T1 sequence (whole entry): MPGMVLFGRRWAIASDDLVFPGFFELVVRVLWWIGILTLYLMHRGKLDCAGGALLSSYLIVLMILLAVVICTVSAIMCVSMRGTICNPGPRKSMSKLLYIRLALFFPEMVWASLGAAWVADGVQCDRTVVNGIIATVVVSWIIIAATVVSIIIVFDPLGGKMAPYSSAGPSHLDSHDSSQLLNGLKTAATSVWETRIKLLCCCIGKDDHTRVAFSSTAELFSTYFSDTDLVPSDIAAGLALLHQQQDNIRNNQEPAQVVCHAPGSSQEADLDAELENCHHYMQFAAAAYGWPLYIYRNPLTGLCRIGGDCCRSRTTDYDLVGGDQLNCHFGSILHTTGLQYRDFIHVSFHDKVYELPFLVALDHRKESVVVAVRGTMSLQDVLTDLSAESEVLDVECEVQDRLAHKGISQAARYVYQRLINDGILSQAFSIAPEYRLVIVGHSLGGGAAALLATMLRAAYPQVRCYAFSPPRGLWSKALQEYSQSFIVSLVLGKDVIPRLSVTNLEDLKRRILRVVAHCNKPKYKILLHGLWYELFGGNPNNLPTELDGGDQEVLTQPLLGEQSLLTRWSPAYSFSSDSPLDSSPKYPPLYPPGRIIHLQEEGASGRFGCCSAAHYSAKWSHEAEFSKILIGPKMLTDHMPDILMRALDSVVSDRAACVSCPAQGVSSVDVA

Mus musculus [5] = assay: Inhibition of PRCP in C57B1/6J mouse brain membrane at 16 mg/kg, ip after 4 hrs by competitive activity-based protein profiling-MudPIT method; format: functional, organism-based; parameters: dose 16 mg/kg; procedure, shortened: as §1
Mus musculus [6] = assay: Inhibition of ACOT2 in C57B1/6J mouse brain membrane at 16 mg/kg, ip after 4 hrs by competitive activity-based protein profiling-MudPIT method; format: functional, organism-based; parameters: dose 16 mg/kg
Procedure, shortened: (§2)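 Mice were dosed 16 mg kg^-1 i.p. or vehicle and killed at 4 h. Brain membrane proteomes were labelled with FP-biotin, avidin-enriched, trypsin-digested on bead, analysed by multidimensional LC-MS and identified by SEQUEST.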

Mus musculus [7] = assay: Inhibition of MAGL in C57B1/6J mouse brain membrane at 4 mg/kg, ip after 4 hrs by competitive activity-based protein profiling method relative to control; format: functional; conditions: route intraperitoneal
Procedure, shortened: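 Male C57Bl/6J mice (6-8 weeks, 20-26 g) dosed i.p. in 4:1 v/v PEG300:Tween80 vehicle at 4 ul g^-1; killed 4 h post-dose. Brain membrane proteomes were then labelled with FP-rhodamine (2 μM, 30 min, room temperature), resolved by SDS-PAGE and scanned in-gel for fluorescence. MAGL signal was compared with vehicle-treated controls.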

Mus musculus [8] = assay: Inhibition of ABHD10 in C57B1/6J mouse brain membrane at 16 mg/kg, ip after 4 hrs by competitive activity-based protein profiling-MudPIT method; format: functional, organism-based; parameters: dose 16 mg/kg; procedure, shortened: as §2
Mus musculus [9] = assay: Inhibition of NTE in C57B1/6J mouse brain membrane at 16 mg/kg, ip after 4 hrs by competitive activity-based protein profiling-MudPIT method; format: functional, organism-based; parameters: dose 16 mg/kg; procedure, shortened: as §1
Mus musculus [10] = assay: Inhibition of MAGL in C57B1/6 mouse nucleus accumbens assessed as increase in interstitial level of 2-AG at 10 mg/kg, ip by following neuronal depolarization by microdialysis; format: functional, organism-based; parameters: dose 10 mg/kg
Procedure, shortened: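 Male C57Bl/6 mice received 10 mg kg^-1 i.p. 1 h before neuronal depolarization. 2-AG and AEA were sampled by in vivo microdialysis from the nucleus accumbens.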

Mus musculus [11] = assay: Inhibition of FAAH in C57B1/6J mouse brain membrane at 16 mg/kg, ip after 4 hrs by competitive activity-based protein profiling method relative to control; format: functional; parameters: scale not given: the % may be the effect or the level left; conditions: route intraperitoneal
Procedure, shortened: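 Male C57Bl/6J mice (6-8 weeks, 20-26 g) given inhibitor i.p. in 4:1 v/v PEG300:Tween80 at 4 ul g^-1 (4-40 mg kg^-1); vehicle controls. Brain membrane proteomes (1 mg ml^-1 in PBS) labelled with FP-rhodamine (2 μM) for 30 min at room temperature. Readout by SDS-PAGE and in-gel fluorescence scanning, compared with vehicle.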

O=C(Oc1ccc([N+](=O)[O-])cc1)N1CCC(C(O)(c2ccc3c(c2)OCO3)c2ccc3c(c2)OCO3)CC1
inhibition (Mus musculus [1]): inactive | Activity (Mus musculus [2]): Active | Activity (Mus musculus [3]): Active | inhibition [4]: inactive | inhibition (Mus musculus [5]): inactive | inhibition (Mus musculus [6]): inactive | fold change (FC) (Mus musculus [7]): 5 | inhibition (Mus musculus [8]): inactive | inhibition (Mus musculus [9]): inactive | inhibition (Mus musculus [10]): Active | Activity (Mus musculus [11]): 35%
